A selection: hits, their analogues and other compounds. The true share with any hit is near 1.9%.
UHRF1 MBD2 ctr – UHRF1 methylated DNA binding inhibitors, primary screen, counter-screen for MBD2 inhibitor project, biochemical, TR-FRET, human UHRF1, single concentration | inhibition, % at 4.4 µM | E3 ubiquitin-protein ligase UHRF1 (Homo sapiens), Q96T88 | 370,000 compounds, 0.75% hits | UHRF1 binding to methylated oligo | AID 687016, 2013; in the data active = inhibition above about 21%;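 also: UHRF1 SRA domain binding a hemimethylated CpG hairpin DNA probe; 0% = median of test compound wells and 100% = reference inhibitor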
Rin1 Abl inh – inhibitors of Rin1-Abl protein binding, primary screen, biochemical, TR-FRET; Tyrosine-protein kinase ABL1 (Homo sapiens) + Ras and Rab interactor 1 (Homo sapiens), …; inhibition, % at 7.35 µM; 360,000 compounds, 0.4% hits; AID 588664, 2011; in the data active = inhibition above about 5%, passing the limit was not always enough
LEDGF integ inh – blockers of LEDGF/p75-dependent integrase strand transfer – biochemical, TR-FRET, high throughput, primary screen; 370,000 compounds, 0.64% hits; TR-FRET IN-LEDGF/p75 DNA integration, Eu/Cy5; inhibition, % at 3.7 µM;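 active = inhibition above the screen-wide mean plus 3 SD, cut at about 13% in these data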;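 also: signal is the Cy5 over europium emission ratio at 671 and 618 nm; 0% = plate median of compound wells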
TDP2 absorb – human TDP2 enzyme inhibitors, primary screen, biochemical, epi absorbance, recombinant enzyme; T5PNP hydrolysis, p-nitrophenol absorbance 415 nm; inhibition, % at 12.8 µM; 370,000 compounds, 0.34% hits; AID 720702, 2013;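 active = inhibition above the mean of all tested compounds plus 3 SD, set per campaign, cut at about 25% in these data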;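 also: 0% = DMSO with enzyme and 100% = buffer with substrate but no TDP2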
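Material: recombinant human TDP2; quantity: TDP2 enzyme at 120 nM final; medium: Tris-HCl pH 7.5 with MgCl2; compound: single concentration, 12.8 µM nominal, with 1% DMSO; incubation: 2 h enzyme incubation at 37 °C; signal: epi absorbance; measure: percent inhibition; benchmarks: high control without enzyme, low control DMSO plus TDP2; repeats: singlicate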
MBD2 inh – inhibitors of MBD2 binding to methylated DNA, primary screen, biochemical, TR-FRET, DNA-binding domain, human; MBD2 binding to methylated oligonucleotide; inhibition, % at 4.4 µM; 370,000 compounds, 0.31% hits; Methyl-CpG-binding domain protein 2 (Homo sapiens), Q9UBB5; in the data active = inhibition above about 13%
TDP2 inh conf – human TDP2 enzyme inhibitors, retest, confirmation, biochemical, epi absorbance, recombinant enzyme; shares compounds with TDP2 absorb; absorbance read-out; inhibition, % at 12.8 µM; 1,100 compounds, 22% hits; AID 743263, 2014; in the data active = inhibition above about 25%;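 also: 0% = vehicle with enzyme and 100% = no enzyme buffer only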
* = called active by the depositor; nt = not tested or not shown.

SMILES	UHRF1 MBD2 ctr	Rin1 Abl inh	LEDGF integ inh	TDP2 absorb	MBD2 inh	TDP2 inh conf
CC(C)c1cc(C(C)C)c(S(=O)(=O)N2CCC(C(=O)NCc3cccs3)CC2)c(C(C)C)c1	-0.5	nt	-0.9	4.3	3.0	nt
O=C(NCc1ccco1)OC1CCC12CCC(c1ccccc1)CC2 (configuration not stated)	0.5	nt	0.8	-2.5	-7.6	nt
COc1ccccc1/C=C/C(=O)OCC(=O)Nc1ccc(Cl)cn1	-3.6	0.4	3.7	29.1*	-1.7	-1.4
CC(C)CN(C(=O)CCc1ccccc1Cl)c1c(N)n(Cc2ccccc2)c(=O)[nH]c1=O	-1.8	2.9	0.8	27.2*	1.2	-5.3
CC(C)c1cccc(C(C)C)c1NC(=O)CNCC(O)c1ccccc1 (configuration not stated)	-2.4	0.2	2.9	25.6*	2.9	0.4
O=C(Nc1ccc(F)cc1)Nc1nc2ncccn2c1-c1ccc(F)cc1	-3.6	nt	-4.8	5.8	-1.7	nt
CC(COc1cc(F)cc(F)c1)CN1CCC(C(O)(c2ccccc2)c2ccccc2)CC1 (configuration not stated)	2.5	nt	6.0	-5.4	-1.0	nt
Cc1[nH]n(-c2ccccc2)c(=O)c1/C=N/N1C(=O)c2cccc3cccc(c23)C1=O	-21.0	-3.7	0.9	31.2*	-19.8	7.2
CCN1CCN(CC(=O)Nc2ccc(C(C)=O)cc2)CC1	-1.0	-0.3	0.2	37.7*	-1.9	-2.9
COc1cc(OC)cc(C(=O)NCCN2C(=O)C3C4C=CC(C4)C3C2=O)c1 (configuration not stated)	2.0	nt	0.0	4.8	-4.6	nt
CC1CCN(S(=O)(=O)c2ccc(C(=O)Nc3ccccn3)cc2)CC1	4.4	-1.1	-3.6	5.6	0.5	nt
COc1ccc(Cc2c(-c3ccc(C)cc3)nc3ccc(Cl)cn23)c(C)c1	7.5	1.0	0.3	1.7	0.4	nt
CCOC(=O)c1c(C)[nH]c(C)c1S(=O)(=O)N1c2ccccc2CC1C (configuration not stated)	3.0	1.4	0.1	54.7*	0.9	4.0
COc1ccc(OC)c2c1C(=O)c1ccccc1C2=O	-4.1	nt	6.9	56.0*	-1.7	7.2
CC(O)(c1ccc(F)c(F)c1)c1nc(/C=C/c2ccccc2)cs1 (configuration not stated)	-1.4	1.7	1.0	1.9	5.0	nt
Cc1cc(Cl)c2oc(C(=O)N3CCN(C(=O)c4ccco4)CC3)c(C)c2c1	-2.1	-1.4	2.4	31.2*	-0.9	-1.0
COc1ccc(N/C(=C\C(=O)c2ccccc2)c2ccccc2)cc1OC	5.4	nt	-4.5	3.5	3.3	nt
CCC(=O)NC(c1cccs1)c1cc([N+](=O)[O-])c2cccnc2c1OC (configuration not stated)	-0.7	-10.0	6.8	69.8*	-14.2	18.5
Cc1ccccc1OCCC(=O)OCC(=O)c1c(N)n(CC(C)C)c(=O)n(C)c1=O	2.1	0.3	-2.2	29.4*	1.0	6.0
O=C(Nc1c(-c2ccccc2)[nH][nH]c1=O)c1ccc2c(c1)OCO2	5.1	nt	9.7	47.6*	2.0	22.5
N#Cc1ccccc1S(=O)(=O)N1CCN(CC(O)COc2ccccc2F)CC1 (configuration not stated)	-0.5	1.3	0.5	28.5*	-1.1	8.2
O=C(Cn1cnc([N+](=O)[O-])c1)Nc1ccc(F)c(Cl)c1	-3.5	4.1	-1.4	28.6*	5.6	-8.3
Cc1cc(C)c(C(N)=O)c(Nc2cccc3ccccc23)n1	-8.5	-4.0	8.8	24.7*	-5.0	8.5
Cc1ccc(/C([O-])=C(/C(=S)NCc2ccccc2)[n+]2cccc(CO)c2)cc1[N+](=O)[O-]	-1.9	1.2	4.6	25.9*	-6.7	1.4
COc1ccc(N)c2c1C(=O)c1ccccc1C2=O	-13.7	-20.9	-2.8	-4.3	-9.3	nt
CCOC(=O)c1c(C)[nH]c(C(=O)CN2CC(C)OC(C)C2)c1C (configuration not stated)	1.6	1.9	2.8	28.9*	3.3	1.4
O=C(OCc1ccccc1)[C@H](Cc1ccccc1)NC(=O)[C@@H]1CC=C[C@@H]2CCN(Cc3ccccc3)C(=O)[C@@H]21	0.7	nt	-2.0	0.2	2.5	nt

Compound activity from PubChem BioAssay.
